ChEMBL document CHEMBL4130549, “Synthesis and bioactivities study of new antibacterial peptide mimics: The dialkyl cationic amphiphiles” (Eur J Med Chem, 2018)
The source made the active and inactive calls.

Key:
[1] = test system: Klebsiella pneumoniae; test: Antibacterial activity against carbapenemase-producing Klebsiella pneumoniae isolate K10 after 16 to 20 hrs by broth microdilution method; type: functional
Outline: (§1)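 Broth microdilution per CLSI in cation-adjusted Mueller-Hinton broth; 4-6 h cultures (~10⁸ CFU/mL) diluted to ~10⁶ CFU/mL and mixed 1:1 with twofold dilutions of water-dissolved compound (256 to 0.5 µg/mL). Incubated 16-20 h at 37 °C; MIC read visually. Each concentration run in duplicate, whole experiment repeated at least twice. MRSA, KPC and NDM-1 strains were clinical isolates.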

[2] = test system: Staphylococcus aureus; test: Antibacterial activity against methicillin-resistant Staphylococcus aureus isolate M7 after 16 to 20 hrs by broth microdilution method; type: functional
Outline: (§2)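 CLSI broth microdilution in cation-adjusted Mueller-Hinton broth. A 4-6 h culture was diluted to about 10⁶ CFU/mL and mixed 1:1 with twofold compound dilutions (256–0.5 µg/mL before mixing) prepared from aqueous stocks. Plates were incubated at 37 °C for 16-20 h. Each concentration was tested in duplicate, and the experiment was repeated at least twice.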

[3] = test system: Escherichia coli; test: Induction of inner membrane permeabilization in Escherichia coli ATCC 25922 at 20 ug/ml measured every 2 mins for 12 mins by propidium iodide staining based fluorescence assay; type: functional, organism-based
Outline: (§3)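 Mid-log cells (~10^8 CFU/mL) pre-incubated with propidium iodide (10 µM, 50 µL), 30 min for S. aureus and 40 min for E. coli. Fluorescence (ex 535/em 617 nm) read for 8 min, then compound added to 20 µg/mL final and monitored every 2 min for 12 min. Water-treated control.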

[4] = test system: Klebsiella pneumoniae; test: Antibacterial activity against carbapenemase-producing Klebsiella pneumoniae isolate K8 after 16 to 20 hrs by broth microdilution method; type: functional; outline: as §1
[5] = test system: Klebsiella pneumoniae; test: Antibacterial activity against carbapenemase-producing Klebsiella pneumoniae isolate K1 after 16 to 20 hrs by broth microdilution method; type: functional; outline: as §1
[6] = test system: Staphylococcus aureus; test: Antibacterial activity against methicillin-resistant Staphylococcus aureus isolate M10 after 16 to 20 hrs by broth microdilution method; type: functional; outline: as §2
[7] = test system: Escherichia coli; test: Induction of outer membrane permeabilization in Escherichia coli ATCC 25922 at 20 ug/ml measured every 2 mins for 12 mins by NPN staining based fluorescence assay; type: functional, organism-based
Outline: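 Mid-log E. coli (~10^8 CFU/mL) in black plates pre-incubated about 40 min with NPN (10 µM, 50 µL). Baseline read 8 min (ex 350/em 420 nm), then compound added to 20 µg/mL final and fluorescence followed every 2 min for 12 min. Water-treated control.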

[8] = test system: Staphylococcus aureus; test: Antibacterial activity against methicillin-resistant Staphylococcus aureus isolate M2 after 16 to 20 hrs by broth microdilution method; type: functional; outline: as §2
[9] = test system: Klebsiella pneumoniae; test: Antibacterial activity against carbapenemase-producing Klebsiella pneumoniae isolate K3 after 16 to 20 hrs by broth microdilution method; type: functional; outline: as §1
[10] = test system: Staphylococcus aureus; test: Antibacterial activity against methicillin-resistant Staphylococcus aureus isolate M6 after 16 to 20 hrs by broth microdilution method; type: functional; outline: as §2
[11] = test system: Enterobacteriaceae; test: Antibacterial activity against NDM-1-producing Enterobacteriaceae isolate N5 after 16 to 20 hrs by broth microdilution method; type: functional; outline: as §1
[12] = test system: Enterobacteriaceae; test: Antibacterial activity against NDM-1-producing Enterobacteriaceae isolate N6 after 16 to 20 hrs by broth microdilution method; type: functional; outline: as §1
[13] = test system: Staphylococcus aureus; test: Antibacterial activity against methicillin-resistant Staphylococcus aureus isolate M8 after 16 to 20 hrs by broth microdilution method; type: functional; outline: as §2
[14] = Hemolytic activity in sheep RBC after 1 hr; type: ADME, cell-based, Ovis aries, Erythrocyte; details: sheep red blood cells (erythrocytes)
Outline: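 Sheep RBCs suspended at 5% in PBS; 150 µL added to 50 µL compound dilutions (5120 to 10 µg/mL series). Incubated 1 h at 37 °C, then centrifuged; supernatant absorbance read at 540 nm. Lysis (%) = (A−A0)/(Atotal−A0)×100, with untreated 5% RBC as A0 and 0.1% Triton X-100 as total.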

[15] = test system: Klebsiella pneumoniae; test: Antibacterial activity against carbapenemase-producing Klebsiella pneumoniae isolate K5 after 16 to 20 hrs by broth microdilution method; type: functional; outline: as §1
[16] = test system: Staphylococcus aureus; test: Antibacterial activity against methicillin-resistant Staphylococcus aureus isolate M4 after 16 to 20 hrs by broth microdilution method; type: functional; outline: as §2
[17] = test system: Enterobacteriaceae; test: Antibacterial activity against NDM-1-producing Enterobacteriaceae isolate N3 after 16 to 20 hrs by broth microdilution method; type: functional; outline: as §1
[18] = test system: Staphylococcus aureus; test: Antibacterial activity against methicillin-resistant Staphylococcus aureus isolate M3 after 16 to 20 hrs by broth microdilution method; type: functional; outline: as §2
[19] = test system: Enterobacteriaceae; test: Antibacterial activity against NDM-1-producing Enterobacteriaceae isolate N9 after 16 to 20 hrs by broth microdilution method; type: functional; outline: as §1
[20] = test system: Klebsiella pneumoniae; test: Antibacterial activity against carbapenemase-producing Klebsiella pneumoniae isolate K6 after 16 to 20 hrs by broth microdilution method; type: functional; outline: as §1
[21] = test system: Klebsiella pneumoniae; test: Antibacterial activity against carbapenemase-producing Klebsiella pneumoniae isolate K2 after 16 to 20 hrs by broth microdilution method; type: functional; outline: as §1
[22] = test system: Salmonella enterica; test: Antibacterial activity against Salmonella enterica after 16 to 20 hrs by broth microdilution method; type: functional; outline: as §1
[23] = test system: Enterobacteriaceae; test: Antibacterial activity against NDM-1-producing Enterobacteriaceae isolate N7 after 16 to 20 hrs by broth microdilution method; type: functional; outline: as §1
[24] = test system: Klebsiella pneumoniae; test: Antibacterial activity against carbapenemase-producing Klebsiella pneumoniae isolate K9 after 16 to 20 hrs by broth microdilution method; type: functional; outline: as §1
[25] = test system: Enterobacteriaceae; test: Antibacterial activity against NDM-1-producing Enterobacteriaceae after 16 to 20 hrs by broth microdilution method; type: functional; outline: as §1
[26] = test system: Staphylococcus aureus; test: Induction of cytoplasmic membrane depolarization in Staphylococcus aureus ATCC 29213 at 20 ug/ml measured every 2 mins for 12 mins by diSC35 staining based fluorescence assay; type: functional, organism-based
Outline: (§4)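 Mid-log cells (4–6 h) pelleted, washed and resuspended (~10^8 CFU/mL) in PBS for S. aureus, or in 5 mM HEPES, 5 mM glucose and 100 mM KCl (1:1:1) for E. coli. Preloaded with diSC35 (10 µM, 50 µL), 30 min for S. aureus and 40 min plus EDTA (200 µM, 50 µL) for E. coli. Baseline read 8 min (ex 622/em 670 nm), then compound added to 20 µg/mL final and read every 2 min for 12 min. Water control.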

[27] = test system: Staphylococcus aureus; test: Induction of inner membrane permeabilization in Staphylococcus aureus ATCC 29213 at 20 ug/ml measured every 2 mins for 12 mins by propidium iodide staining based fluorescence assay; type: functional, organism-based; outline: as §3
[28] = test system: Klebsiella pneumoniae; test: Antibacterial activity against carbapenemase-producing Klebsiella pneumoniae after 16 to 20 hrs by broth microdilution method; type: functional; outline: as §1
[29] = test system: Staphylococcus aureus; test: Antibacterial activity against methicillin-resistant Staphylococcus aureus after 16 to 20 hrs by broth microdilution method; type: functional; outline: as §2
[30] = test system: Enterobacteriaceae; test: Antibacterial activity against NDM-1-producing Enterobacteriaceae isolate N1 after 16 to 20 hrs by broth microdilution method; type: functional; outline: as §1
[31] = test system: Escherichia coli; test: Antibacterial activity against Escherichia coli ATCC 25922 after 16 to 20 hrs by broth microdilution method; type: functional; outline: as §1
[32] = test system: Enterobacteriaceae; test: Antibacterial activity against NDM-1-producing Enterobacteriaceae isolate N8 after 16 to 20 hrs by broth microdilution method; type: functional; outline: as §1
[33] = test system: Enterococcus faecalis; test: Antibacterial activity against Enterococcus faecalis after 16 to 20 hrs by broth microdilution method; type: functional; outline: as §1
[34] = test system: Staphylococcus aureus; test: Antibacterial activity against Staphylococcus aureus ATCC 29213 after 16 to 20 hrs by broth microdilution method; type: functional; outline: as §2
[35] = test system: Enterobacteriaceae; test: Antibacterial activity against NDM-1-producing Enterobacteriaceae isolate N2 after 16 to 20 hrs by broth microdilution method; type: functional; outline: as §1
[36] = test system: Klebsiella pneumoniae; test: Antibacterial activity against carbapenemase-producing Klebsiella pneumoniae isolate K4 after 16 to 20 hrs by broth microdilution method; type: functional; outline: as §1
[37] = test system: Klebsiella pneumoniae; test: Antibacterial activity against carbapenemase-producing Klebsiella pneumoniae isolate K7 after 16 to 20 hrs by broth microdilution method; type: functional; outline: as §1
[38] = test system: Enterobacteriaceae; test: Antibacterial activity against NDM-1-producing Enterobacteriaceae isolate N10 after 16 to 20 hrs by broth microdilution method; type: functional; outline: as §1
[39] = test system: Staphylococcus aureus; test: Antibacterial activity against methicillin-resistant Staphylococcus aureus isolate M5 after 16 to 20 hrs by broth microdilution method; type: functional; outline: as §2
[40] = test system: Staphylococcus aureus; test: Antibacterial activity against methicillin-resistant Staphylococcus aureus isolate M1 after 16 to 20 hrs by broth microdilution method; type: functional; outline: as §2
[41] = test system: Escherichia coli; test: Induction of cytoplasmic membrane depolarization in Escherichia coli ATCC 25922 at 20 ug/ml measured every 2 mins for 12 mins by diSC35 staining based fluorescence assay; type: functional, organism-based; outline: as §4
[42] = test system: Staphylococcus aureus; test: Antibacterial activity against methicillin-resistant Staphylococcus aureus isolate M9 after 16 to 20 hrs by broth microdilution method; type: functional; outline: as §2
[43] = test system: Enterobacteriaceae; test: Antibacterial activity against NDM-1-producing Enterobacteriaceae isolate N4 after 16 to 20 hrs by broth microdilution method; type: functional; outline: as §1

CCCCCCCCN(CCCCCCCC)C(=O)[C@H](C)N.Cl
16 µg/mL: MIC [1] | MIC [4] | MIC [5] | MIC [9] | MIC [21] | MIC [24] | MIC [28]
32 µg/mL: MIC [15] | MIC [20] | MIC [22] | MIC [36] | MIC [37]
8 µg/mL: MIC [33]
306 µg/mL: HC50 at 1 h [14]
4 µg/mL: MIC [2] | MIC [6] | MIC [8] | MIC [10] | MIC [13] | MIC [16] | MIC [18] | MIC [29] | MIC [31] | MIC [34] | MIC [39] | MIC [40] | MIC [42]
64 µg/mL: MIC [11] | MIC [12] | MIC [17] | MIC [19] | MIC [23] | MIC [25] | MIC [30] | MIC [32] | MIC [35] | MIC [38] | MIC [43]
active: Activity [3] | Activity [7] | Activity [26] | Activity [27] | Activity [41]
